Compounds with a hit are over-represented: about 5.8% of the library has one in this group of screens.
GASC1 inh = blocks human GASC-1 (KDM4C) demethylase activity | Q9H3R0 | hit rate 0.15% among 96,000 | GST-KDM4C 2-372, H3K9me3 peptide, LANCE TR-FRET | AID 720574 | inhibition, % at 12.5 µM;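 active = mean replicate inhibition above about 25%, with at least 55% of replicates also reaching it, limit read from the data, passing the limit was not always enough; inconclusive = only one of those two conditions met; inactive = neither condition met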
Target sequence (Q9H3R0 2-372 limits assumed): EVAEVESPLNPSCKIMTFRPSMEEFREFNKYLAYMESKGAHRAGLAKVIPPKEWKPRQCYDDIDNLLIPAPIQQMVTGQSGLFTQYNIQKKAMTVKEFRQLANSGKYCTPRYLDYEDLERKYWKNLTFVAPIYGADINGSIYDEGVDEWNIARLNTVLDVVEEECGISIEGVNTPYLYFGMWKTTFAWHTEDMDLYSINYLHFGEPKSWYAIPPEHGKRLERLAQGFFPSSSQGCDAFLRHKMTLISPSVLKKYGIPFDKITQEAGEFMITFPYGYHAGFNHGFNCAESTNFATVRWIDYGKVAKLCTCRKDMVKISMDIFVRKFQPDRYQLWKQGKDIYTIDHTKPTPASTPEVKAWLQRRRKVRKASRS
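Material: GST-tagged GASC-1 (JMJD2C) catalytic fragment, aa 2-372 / Quantity: enzyme final amount 10 nM / Medium: HEPES buffer, pH 7.5, plus ascorbate / Doses: one test concentration per compound / Incubation: 30 min reaction, 60 min detection, RT / Measured by: LANCE TR-FRET / Read-out: inhibition from TR-FRET ratio decrease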
Pf Dd2 growth = blocks growth of Plasmodium falciparum Dd2 parasites; hit rate 2.3% among 94,000; P. falciparum Dd2 growth, SYBR Green, 72 h; hits give low values; activity change, % at 10 µM; AID 1159554; in the data active = activity change below about -80%; inconclusive = no clear call, values can overlap the other calls
IDH1 R132H inh = blocks human IDH1 R132H reductase activity. diaphorase/resazurin fluorescence, 60 min. inhibition, % at 10 µM. hit rate 0.18% among 70,000; in the data active = inhibition above about 34%; inconclusive = no clear call, values can overlap the other calls; inactive = below about 11%
Target sequence (O75874 whole entry R132H): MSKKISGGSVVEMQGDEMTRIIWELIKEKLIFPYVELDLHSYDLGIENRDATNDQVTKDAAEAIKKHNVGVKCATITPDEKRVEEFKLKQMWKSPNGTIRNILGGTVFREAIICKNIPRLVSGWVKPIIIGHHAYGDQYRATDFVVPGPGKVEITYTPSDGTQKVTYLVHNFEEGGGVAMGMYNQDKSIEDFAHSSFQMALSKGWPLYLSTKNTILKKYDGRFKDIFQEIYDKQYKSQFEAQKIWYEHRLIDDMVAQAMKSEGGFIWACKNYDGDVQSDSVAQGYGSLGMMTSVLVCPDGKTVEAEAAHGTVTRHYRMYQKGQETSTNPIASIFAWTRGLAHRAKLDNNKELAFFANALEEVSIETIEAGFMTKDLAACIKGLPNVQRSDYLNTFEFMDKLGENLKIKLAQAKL
T cruzi growth-1 = blocks T. cruzi growth in NIH3T3 culture | hit rate 5.9% among 77,000 | T. cruzi beta-gal in NIH3T3, GalScreen luminescence, 90 h | inhibition, % at 8.34 µM | AID 624255;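 active = mean inhibition above about 93%, with at least 55% of replicates each passing it, limit read from the data, passing the limit was not always enough; inconclusive = only one of those two conditions holds; inactive = neither condition holds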
T cruzi growth-2 = blocks T. cruzi growth in NIH3T3 host cells | inhibition, % at 8.35 µM | hit rate 72% among 5,600 | AID 651739 | T. cruzi beta-gal in NIH3T3, GalScreen luminescence, 90 h | shares compounds with T cruzi growth-1;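 active = mean replicate inhibition above about 95% and at least 55% of replicates individually reaching it, limit read from the data; inconclusive = only one of the two criteria is met; inactive = neither criterion is met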
T cruzi growth-3 = blocks T. cruzi growth in NIH3T3 host cells; AID 651740; shares compounds with T cruzi growth-1; hit rate 21% among 5,600; inhibition, % at 2.09 µM; T. cruzi beta-gal in NIH3T3, GalScreen luminescence, 90 h;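 active = mean inhibition above about 95%, with at least 55% of replicates also reaching it, limit read from the data; inconclusive = meets just one of the two conditions; inactive = meets neither condition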
NIH3T3 tox = cytotoxicity in mouse NIH/3T3 fibroblasts | NIH/3T3 viability, CellTiter-Glo ATP luminescence, 90 h | AID 651742 | cytotoxicity (signal decrease), % at 8.35 µM | hit rate 14% among 5,600 | shares compounds with T cruzi growth-1;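 active = mean signal decrease across replicates above about 35% based on untreated-well scatter, with enough replicates individually passing, limit read from the data; inconclusive = no rule stated though some were filed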
NIH3T3 tox 2 = cytotoxicity in mouse NIH/3T3 fibroblasts. shares compounds with T cruzi growth-1. NIH/3T3 viability, CellTiter-Glo ATP luminescence, 90 h. inhibition, % at 24.9 µM. hit rate 56% among 5,600;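 active = mean loss of cell viability signal at or above a set limit, and enough replicates individually reaching it; inconclusive = meets only the mean limit or only the replicate share; inactive = meets neither condition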
Large screens that a line does not name were inactive (follow-up assays come after a bar, where shown).

Cc1ccccc1S(=O)(=O)N1CCCCN2[C@@H](CO)[C@@H](c3ccc(C#CCN(C)C)cc3)[C@@H]2C1	T cruzi growth-1 99 (no result: IDH1 R132H inh) | T cruzi growth-2 107 | T cruzi growth-3 inactive | NIH3T3 tox inconclusive | NIH3T3 tox 2 103
O=C(c1ccc2c(c1)OCO2)N1CCCCN2[C@H](CO)[C@@H](c3ccc(-c4ccccc4)cc3)[C@@H]2C1	T cruzi growth-1 115.0 (no result: IDH1 R132H inh) | T cruzi growth-2 99.2 | T cruzi growth-3 inactive | NIH3T3 tox 52.3 | NIH3T3 tox 2 88.2
Cc1noc(C)c1S(=O)(=O)Nc1ccc2c(c1)C(=O)N([C@@H](C)CO)C[C@H](C)[C@H](CN(C)C(=O)Nc1ccc(C(F)(F)F)cc1)OCCCC[C@H](C)O2	none
COc1ccc(C#Cc2cnc3c(c2)C(=O)N([C@@H](C)CO)C[C@@H](C)[C@@H](CN(C)C(=O)Nc2cccc(OC)c2)O3)cc1	T cruzi growth-1 inconclusive (no result: IDH1 R132H inh) | T cruzi growth-2 108.8 | T cruzi growth-3 inactive | NIH3T3 tox inactive | NIH3T3 tox 2 inactive
C/C=C/c1ccc2c(c1)O[C@@H](CN(C)Cc1ccccc1F)[C@H](C)CN([C@H](C)CO)S2(=O)=O	T cruzi growth-1 113.8 | T cruzi growth-2 97.8 | T cruzi growth-3 inactive | NIH3T3 tox 50.7 | NIH3T3 tox 2 102.5
NCCCN(Cc1ccco1)C1CCCC1	none (no result: GASC1 inh, Pf Dd2 growth, T cruzi growth-1)
C[C@@H]1CN([C@H](C)CO)C(=O)c2cc(C#CCN(C)C)cnc2O[C@@H]1CN(C)Cc1ccc(C(=O)O)cc1	T cruzi growth-1 105 | T cruzi growth-2 inactive | T cruzi growth-3 inactive | NIH3T3 tox inactive | NIH3T3 tox 2 inactive
O=C(C[C@H]1C[C@@H]2c3cc(NC(=O)Nc4ccccc4)ccc3O[C@@H]2[C@H](CO)O1)NCc1cccc(F)c1	none
Cc1cc(C)cc(NC(=O)CSC2CC(=O)N(c3ccc(F)cc3)C2=O)c1 (stereo not given)	none (no result: GASC1 inh, Pf Dd2 growth, T cruzi growth-1)
CN(C)C(=O)c1cccc(-c2ccc3c(c2)[C@@H]2[C@@H](CCN2S(=O)(=O)c2ccccc2)[C@H](CO)N3)c1	T cruzi growth-1 112.3 (no result: IDH1 R132H inh) | T cruzi growth-2 97.4 | T cruzi growth-3 inactive | NIH3T3 tox inactive | NIH3T3 tox 2 inactive
COc1ccc(S(=O)(=O)Nc2ccc3c(c2)C(=O)N([C@H](C)CO)C[C@H](C)[C@@H](CN(C)Cc2ccc(Cl)c(Cl)c2)OCCCC[C@H](C)O3)cc1	none
COc1cccc(OCC(=O)Nc2ccc(OC)c(NC(=O)c3ccco3)c2)c1	none (no result: GASC1 inh, Pf Dd2 growth, T cruzi growth-1)
C[C@H](CO)N1C[C@H](C)[C@@H](CN(C)Cc2ccc(C(F)(F)F)cc2)Oc2ccc(NS(C)(=O)=O)cc2CC1=O	T cruzi growth-1 118.1 | T cruzi growth-2 109.4 | T cruzi growth-3 103.4 | NIH3T3 tox inactive | NIH3T3 tox 2 47.3
C[C@@H]1CN([C@H](C)CO)S(=O)(=O)c2ccc(C3=CCCC3)cc2O[C@@H]1CN(C)C(=O)c1ccc(F)cc1	none (no result: T cruzi growth-1)
COc1ccc(S(=O)(=O)Nc2ccc3c(c2)C(=O)N([C@H](C)CO)C[C@@H](C)[C@@H](CN(C)S(=O)(=O)c2ccc(F)cc2)OCCCC[C@H](C)O3)cc1	T cruzi growth-1 95.5 (no result: IDH1 R132H inh) | T cruzi growth-2 108.2 | T cruzi growth-3 inactive | NIH3T3 tox inactive | NIH3T3 tox 2 inactive
COc1ccccc1C#Cc1ccc2c(c1)O[C@@H](CN(C)C)[C@@H](C)CN([C@@H](C)CO)S2(=O)=O	none (no result: T cruzi growth-1)
CC(C)C#Cc1ccc([C@H]2[C@@H](C#N)N(C(=O)c3ccccn3)[C@@H]2CO)cc1	T cruzi growth-1 inconclusive (no result: IDH1 R132H inh) | T cruzi growth-2 104 | T cruzi growth-3 102 | NIH3T3 tox inactive | NIH3T3 tox 2 inactive
Cc1ccc([N+](=O)[O-])cc1NC(=O)CN(c1cc(C(F)(F)F)ccc1Cl)S(C)(=O)=O	none (no result: GASC1 inh, Pf Dd2 growth, T cruzi growth-1)
C[C@@H]1CN([C@@H](C)CO)C(=O)CCCn2nncc2CO[C@H]1CN(C)Cc1ccc(C(=O)Nc2ccccc2N)cc1	T cruzi growth-1 110.1 (no result: IDH1 R132H inh) | T cruzi growth-2 101.0 | T cruzi growth-3 106.6 | NIH3T3 tox inactive | NIH3T3 tox 2 35.8
COc1ccc(NC(=O)Nc2ccc3c(c2)C(=O)N([C@@H](C)CO)C[C@@H](C)[C@H](CN(C)Cc2ccc(Cl)c(Cl)c2)OCCCC[C@@H](C)O3)cc1	T cruzi growth-1 126 | T cruzi growth-2 100 | T cruzi growth-3 117 | NIH3T3 tox inactive | NIH3T3 tox 2 inactive
Cc1cccc(-c2ccc([C@H]3[C@H]4CN(C(=O)NC(C)C)CCCCN4[C@H]3CO)cc2)c1	T cruzi growth-1 99 (no result: IDH1 R132H inh) | T cruzi growth-2 inactive | T cruzi growth-3 inactive | NIH3T3 tox inactive | NIH3T3 tox 2 inactive
COCCn1c(SCC(=O)N2CCOCC2)nc2c(c1=O)SC(C)C2 (stereo not given)	none (no result: GASC1 inh, Pf Dd2 growth, T cruzi growth-1)
O=C(Nc1ccc(-c2ccccc2)cc1)[C@H]1[C@H](CO)[C@H]2Cn3c(cccc3=O)[C@H]2N1CC1CCCCC1	T cruzi growth-1 inconclusive (no result: IDH1 R132H inh) | T cruzi growth-2 inactive | T cruzi growth-3 110 | NIH3T3 tox inactive | NIH3T3 tox 2 107
C[C@@H]1CCCCO[C@H](CN(C)S(=O)(=O)c2ccccc2)[C@H](C)CN([C@@H](C)CO)C(=O)c2cc(NS(=O)(=O)c3cccs3)ccc2O1	T cruzi growth-1 inconclusive (no result: Pf Dd2 growth) | T cruzi growth-2 103 | T cruzi growth-3 inactive | NIH3T3 tox inactive | NIH3T3 tox 2 inactive
CO[C@@H]1CN(C)C(=O)c2cc(NC(=O)Nc3cccc(Cl)c3)ccc2OC[C@@H](C)NC[C@H]1C	none
CSc1cccc(NC(=O)C(C)N(c2ccc(C)cc2)S(C)(=O)=O)c1 (stereo not given)	none (no result: GASC1 inh, Pf Dd2 growth, T cruzi growth-1)
C[C@H]1CN([C@@H](C)CO)C(=O)c2cc(NS(=O)(=O)c3cccs3)ccc2O[C@H]1CN(C)Cc1ccc(-c2ccccc2)cc1	T cruzi growth-1 inconclusive | T cruzi growth-2 inactive | T cruzi growth-3 inactive | NIH3T3 tox inactive | NIH3T3 tox 2 55
C[C@H](O)C#Cc1ccc2c(c1)O[C@H](CN(C)Cc1cccnc1)[C@H](C)CN([C@@H](C)CO)S2(=O)=O	none (no result: GASC1 inh, IDH1 R132H inh, T cruzi growth-1)
COC(=O)[C@@]1(Cc2ccccc2CN=[N+]=[N-])N=C(c2ccc(OCCCO)cc2)O[C@H]1c1ccccc1CN=[N+]=[N-]	none (no result: GASC1 inh, Pf Dd2 growth, T cruzi growth-1)
COc1cccc(S(=O)(=O)N(C)C[C@@H]2Oc3cc(C4=CCCC4)ccc3S(=O)(=O)N([C@H](C)CO)C[C@@H]2C)c1	T cruzi growth-1 107 | T cruzi growth-2 104 | T cruzi growth-3 inactive | NIH3T3 tox inactive | NIH3T3 tox 2 27

High-throughput results (PubChem)
